Results on 12 molecules are retold here after ChEMBL document CHEMBL1143907, “Synthesis, nicotinic acetylcholine receptor binding, and pharmacological properties of 3'-(substituted phenyl)deschloroepibatidine analogs” (Bioorg Med Chem, 2008).

SMILES strings stand for the structures.

Assay [1] deals with Neuronal acetylcholine receptor; alpha4/beta2 (Rattus norvegicus, UniProt P09483+P12390). The assay can be described thus: Displacement of [3H]epibatidine from alpha-4-beta-2 nAChR in rat cerebral cortex. The assay is classed as tissue-based. On the technique in general: Loss of bound radioactivity is the signal in a displacement assay; it reports binding, not function.
Neuronal acetylcholine receptor; alpha4/beta2, sequence (P09483 whole entry): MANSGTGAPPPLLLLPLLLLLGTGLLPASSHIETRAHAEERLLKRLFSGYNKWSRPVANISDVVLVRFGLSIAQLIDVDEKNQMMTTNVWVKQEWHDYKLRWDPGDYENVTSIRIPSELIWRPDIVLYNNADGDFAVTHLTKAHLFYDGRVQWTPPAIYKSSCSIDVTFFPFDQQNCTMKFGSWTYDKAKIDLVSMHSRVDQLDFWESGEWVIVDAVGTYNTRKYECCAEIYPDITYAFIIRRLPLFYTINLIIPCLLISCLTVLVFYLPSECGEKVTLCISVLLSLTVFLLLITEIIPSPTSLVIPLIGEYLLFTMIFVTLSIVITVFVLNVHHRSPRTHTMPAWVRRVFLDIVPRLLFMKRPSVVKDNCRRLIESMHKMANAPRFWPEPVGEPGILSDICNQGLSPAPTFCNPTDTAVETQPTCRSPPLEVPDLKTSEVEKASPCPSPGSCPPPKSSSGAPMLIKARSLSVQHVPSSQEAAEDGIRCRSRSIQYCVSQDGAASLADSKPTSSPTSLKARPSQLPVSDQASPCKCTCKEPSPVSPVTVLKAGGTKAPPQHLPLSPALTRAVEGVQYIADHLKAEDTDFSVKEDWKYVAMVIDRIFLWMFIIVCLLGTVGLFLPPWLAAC
Neuronal acetylcholine receptor; alpha4/beta2, sequence (P12390 whole entry): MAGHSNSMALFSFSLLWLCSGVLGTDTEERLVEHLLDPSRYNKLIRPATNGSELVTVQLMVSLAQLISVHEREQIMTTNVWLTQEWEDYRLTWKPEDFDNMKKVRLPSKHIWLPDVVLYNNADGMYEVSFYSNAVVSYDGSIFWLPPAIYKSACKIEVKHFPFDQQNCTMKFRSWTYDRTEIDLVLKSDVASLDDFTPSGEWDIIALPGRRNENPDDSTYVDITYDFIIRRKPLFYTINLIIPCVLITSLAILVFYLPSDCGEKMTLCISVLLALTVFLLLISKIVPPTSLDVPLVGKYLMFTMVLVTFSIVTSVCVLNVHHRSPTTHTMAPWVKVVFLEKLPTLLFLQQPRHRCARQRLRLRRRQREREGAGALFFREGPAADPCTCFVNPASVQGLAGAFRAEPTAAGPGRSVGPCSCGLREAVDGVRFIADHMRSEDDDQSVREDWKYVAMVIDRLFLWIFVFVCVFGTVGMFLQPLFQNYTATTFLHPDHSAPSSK
Assay [2] deals with Neuronal acetylcholine receptor subunit alpha-7 (Rattus norvegicus, UniProt Q05941). The assay can be described thus: Displacement of [125I]iodoMLA from alpha-7 nAChR in rat cerebral cortex. It counts as tissue-based.
Neuronal acetylcholine receptor subunit alpha-7, sequence (Q05941 whole entry): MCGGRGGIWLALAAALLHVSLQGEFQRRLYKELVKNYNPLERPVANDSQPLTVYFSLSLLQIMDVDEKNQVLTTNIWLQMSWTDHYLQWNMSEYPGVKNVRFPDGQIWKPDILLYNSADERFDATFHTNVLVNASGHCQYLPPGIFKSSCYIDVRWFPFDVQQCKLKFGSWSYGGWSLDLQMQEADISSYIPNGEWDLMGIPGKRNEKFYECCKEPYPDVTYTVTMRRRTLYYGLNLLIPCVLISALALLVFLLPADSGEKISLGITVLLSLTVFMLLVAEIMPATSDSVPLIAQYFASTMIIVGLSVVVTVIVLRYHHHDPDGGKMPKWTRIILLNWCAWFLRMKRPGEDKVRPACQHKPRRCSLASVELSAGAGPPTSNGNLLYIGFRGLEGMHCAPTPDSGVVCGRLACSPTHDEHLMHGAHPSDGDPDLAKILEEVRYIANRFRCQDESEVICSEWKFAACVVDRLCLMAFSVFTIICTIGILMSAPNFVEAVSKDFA
Assay [3] concerns Mus musculus. The assay is described as follows: Antinociceptive activity in acute pain mouse model at 10 mg/kg, sc by tail flick method. The assay is classed as functional. The note with it: route subcutaneous. The method in brief:
(§1)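 Mice, tail-flick assay: heat lamp aimed at the tail, with latency to flick recorded. Each mouse's baseline (2–4 s) was taken before treatment, and test latency was taken after sc dosing. Response was expressed as %MPE = [(test−control)/(maximum latency−control)×100]. ED50 values are reported with confidence limits, or as percent effect at the individual dose.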
On the technique in general: In hot-plate and tail-flick tests a longer latency is read as antinociception.

Assay [4] deals with Mus musculus. The assay can be described thus: Inhibition of nicotine-induced antinociception in sc dosed acute pain mouse model by tail flick method. It counts as functional.
Assay [5] has as its system Mus musculus. The assay can be described thus: Antinociceptive activity in acute pain mouse model at 10 mg/kg, sc by hot plate method. The assay is classed as functional. The note with it: route subcutaneous. The method in brief: (§2)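 Mice were placed in a 10-cm glass cylinder on a hot plate held at 55.0 °C. Two control latencies, at least 10 min apart, were taken per mouse (normal 8–12 s). The endpoint was a jump or paw lick, and animals were tested 5 min after sc injection. Response was expressed as %MPE from test, control and maximum latencies. ED50 values are given with confidence limits, or as percent effect at a dose.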

The subject of assay [6] is Mus musculus. The assay can be described thus: Inhibition of nicotine-induced antinociception in acute pain mouse model at 100 ug/kg, sc by hot plate method. It counts as functional. Further details: scale not given: the % may be the effect or the level left.
In assay [7] the test system is Mus musculus. The assay is described as follows: […] in mouse assessed as inhibition of nicotin induced hypothermia at 10 mg/kg, sc. It counts as functional. The note with it: route subcutaneous. Further details: scale not given: the % may be the effect or the level left.
In assay [8] the test system is Mus musculus. The assay is described as follows: Effect on rectal temperature in mouse at 1000 […], sc. The assay is classed as functional. The note with it: route subcutaneous. The method in brief:
(§3)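 Rectal temperature was read with a thermistor probe inserted 24 mm, just before and at several times after sc saline or analog. The pre/post difference was calculated per mouse. Laboratory ambient temperature was 21–24 °C.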

The subject of assay [9] is Mus musculus. The assay is described as follows: Effect on locomotor activity in sc dosed mouse assessed as spontaneous activity. It counts as functional. The method in brief: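 Mice were placed in individual photocell activity cages 5 min after sc saline (0.9%) or analog. Photobeam interruptions (two banks of eight cells) were counted over the next 10 min. Data are the number of interruptions, and ED50 is reported with confidence limits or as percent effect at a dose.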

Assay [10] deals with Mus musculus. The assay can be described thus: Antinociceptive activity in sc dosed acute pain mouse model by tail flick method. The assay is classed as functional. The method in brief:
as §1

For assay [11], the system named is Mus musculus. The assay can be described thus: Antinociceptive activity in sc dosed in acute pain mouse model by hot plate method. It counts as functional. The method in brief: as §2
Assay [12] has as its system Mus musculus. The assay can be described thus: Agonist activity in sc dosed mouse assessed as induction of hypothermia.
Assay [13] relates to Mus musculus. The assay is described as follows: Inhibition of nicotine-induced antinociception in sc dosed acute pain mouse model by hot plate method. It counts as functional.
Assay [14] concerns Mus musculus. The assay is described as follows: Effect on rectal temperature in mouse at 10000 µg/kg, sc. The note with it: route subcutaneous.
Assay [15] has as its target Neuronal acetylcholine receptor subunit alpha-7 (Rattus norvegicus) (UniProt Q05941). The assay can be described thus: Displacement of [125I]iodoMLA from alpha-7 nAChR in rat cerebral cortex at 50 nM. It counts as tissue-based.
Assay [16] relates to Mus musculus. The assay is described as follows: Inhibition of nicotine-induced antinociception in acute pain mouse model at 1000 ug/kg, sc by hot plate method. It counts as functional. Further details: scale not given: the % may be the effect or the level left.
Assay [17] concerns Mus musculus. The assay is described as follows: Effect on rectal temperature in mouse at 100 […], sc. The assay is classed as functional. The note with it: route subcutaneous. The method in brief: as §3
The test system of assay [18] is Mus musculus. The assay is described as follows: Inhibition of nicotine-induced antinociception in acute pain mouse model at 10 ug/kg, sc by tail flick method. Further details: scale not given: the % may be the effect or the level left. The assay is classed as functional.
Assay [19] relates to Mus musculus. The assay can be described thus: Inhibition of nicotine-induced antinociception in acute pain mouse model at 10 ug/kg, sc by hot plate method. It counts as functional. Also on record: scale not given: the % may be the effect or the level left.
In assay [20] the test system is Mus musculus. The assay is described as follows: Effect on rectal temperature in mouse at 10 mg/kg, sc. The assay is classed as functional. The note with it: route subcutaneous. The method in brief:
as §3

Neuronal acetylcholine receptor subunit alpha-7 (Rattus norvegicus), sequence (Q05941 whole entry): as above

Turning to `Fc1ccc(-c2cncc(C3CC4CCC3N4)c2)cc1` (centres undefined), the Ki (commonly a measure of affinity in units of concentration, obtained from inhibition or displacement) in assay [1] was 0.15 nM; in assay [2], greater than 2000 nM. The Activity in the assay on Mus musculus [3] is listed as 3%; in the assay on Mus musculus [5] it was 13%; with Mus musculus [6], 10%; in the assay with Mus musculus [7], -1.6%; with Mus musculus [8], 0%. Besides, the AD50 in the assay with Mus musculus [4] amounted to 0.013 mg/kg. For the same molecule, the ED50 (usually the dose at which the effect has come halfway, by size or by number of responders) in the assay on Mus musculus [9] stood at 3 mg/kg.
With `CN1CCC[C@@H]1c1cccnc1` [R-NICOTINE], the ED50 was 1.3 mg/kg in the assay on Mus musculus [10], 0.65 mg/kg in the assay on Mus musculus [11], 0.5 mg/kg in the assay with Mus musculus [9] and 1 mg/kg with Mus musculus [12].
On to `c1cnc2cc3c(cc2n1)[C@@H]1CNC[C@H]3C1` [VARENICLINE], for which the figures for the Activity in the assay on Mus musculus [3], in the assay on Mus musculus [5] and with Mus musculus [14] were 11%, 10% and 0%, respectively. Moreover, the AD50 turned out to be 0.0002 mg/kg in the assay on Mus musculus [4] and 0.47 mg/kg with Mus musculus [13]. Besides, the ED50 in the assay with Mus musculus [9] amounted to 2.1 mg/kg; in the assay with Mus musculus [12], 2.8 mg/kg.
As for `Cl.Cl.c1ccc(-c2cncc(C3CC4CCC3N4)c2)cc1` (racemic), in [1], the Ki came to 0.5 nM. Moreover, the Activity in assay [15] is 7%; with Mus musculus [3] it was 6%; in the assay with Mus musculus [5], 30%; in the assay with Mus musculus [16] it was 10%; in the assay with Mus musculus [8], 0%. Further, in the assay on Mus musculus [4], the AD50 amounted to 0.3 mg/kg. In addition, the values for the ED50 in the assay with Mus musculus [9] and in the assay on Mus musculus [12] were 0.5 mg/kg and 1.5 mg/kg, respectively.
Consider `Clc1ccc(C2CC3CCC2N3)cn1` (racemic) [EPIBATIDINE], for which the ED50 is 0.006 mg/kg with Mus musculus [10], 0.004 mg/kg in the assay on Mus musculus [11], 0.001 mg/kg in the assay with Mus musculus [9] and 0.004 mg/kg with Mus musculus [12].
Molecule `Cl.Fc1ccc(-c2cc(C3CC4CCC3N4)cnc2F)cc1` (racemic) came in with a Ki in assay [1] of 0.029 nM. Also, the AD50 was determined as 0.0005 mg/kg with Mus musculus [4] and 0.23 mg/kg in the assay on Mus musculus [13]. Also, the Activity was found to be 15% with Mus musculus [5] and 0% with Mus musculus [17].
For `Clc1ccc(-c2cncc(C3CC4CCC3N4)c2)cc1` (centres undefined), the values for the Ki in [1] and in [2] were 0.21 nM and greater than 2000 nM, respectively. The Activity in the assay on Mus musculus [3] was determined as 1%; with Mus musculus [18], 0%; in the assay on Mus musculus [5], 11%; in the assay with Mus musculus [19], 0%; with Mus musculus [7], 2%; in the assay on Mus musculus [8], 5%. Besides, the ED50 in the assay on Mus musculus [9] worked out at 10.5 mg/kg.
Regarding `COc1cccc(-c2cc(C3CC4CCC3N4)cnc2F)c1.Cl` (racemic), the results for the AD50 in the assay with Mus musculus [4] and in the assay on Mus musculus [13] were 0.008 mg/kg and 2 mg/kg, respectively. Further, the Activity in the assay on Mus musculus [5] was determined as 8%.
`Cl.Fc1ncc(C2CC3CCC2N3)cc1-c1cccc(Cl)c1` (racemic): the affinity in [1] corresponds to a Ki of 0.073 nM. The AD50 in the assay on Mus musculus [4] was found to be 0.012 mg/kg; in the assay with Mus musculus [13] it was 0.45 mg/kg. Besides, the Activity with Mus musculus [5] was found to be 14%; with Mus musculus [8], 0%.
Turning to `Cl.Fc1cccc(-c2cc(C3CC4CCC3N4)cnc2F)c1` (racemic), the Ki in [1] is 0.087 nM. The same molecule came in with an AD50 in the assay with Mus musculus [4] of 0.005 mg/kg. In addition, the Activity is on record as 2% with Mus musculus [16] and 0% in the assay with Mus musculus [8].
`Cl.Cl.Fc1cccc(-c2cncc(C3CC4CCC3N4)c2)c1` (racemic): the Ki is 0.2 nM in assay [1] and greater than 2000 nM in assay [2]. For the same molecule, the Activity in the assay with Mus musculus [3] was 2%; in the assay on Mus musculus [5], 8%; with Mus musculus [7] it was 0%; with Mus musculus [20] it was 0%. Besides, the AD50 was found to be 0.0031 mg/kg in the assay with Mus musculus [4] and 3 mg/kg in the assay with Mus musculus [13]. In addition, in the assay with Mus musculus [9], the 50% effective dose (ED50) stood at 5 mg/kg.
In [1], `Cl.O=[N+]([O-])c1ccc(-c2cc(C3CC4CCC3N4)cnc2F)cc1` (racemic) gave a Ki of 0.009 nM. Also, the values for the AD50 in the assay with Mus musculus [4] and in the assay with Mus musculus [13] were 0.003 mg/kg and 0.12 mg/kg, respectively. Moreover, the Activity in the assay with Mus musculus [5] is given as 10%; in the assay on Mus musculus [8], 0%. For the same molecule, the ED50 in the assay with Mus musculus [12] was determined as 3.5 mg/kg.
